Test results taken from ChEMBL document CHEMBL3046951, “Volatile constituents from the leaves of Callicarpa japonica Thunb. and their antibacterial activities” (2004).

Experiments:
Type in all cases: functional
Salmonella typhimurium = assay: Antimicrobial activity against Salmonella enterica subsp. enterica serovar Typhimurium ATCC 14028 assessed as growth inhibition rate at 9.84 mg/l after 72 hr by spectrophotometry; settings: ATCC 14028, 72 h, read-out: GI
Vibrio parahaemolyticus = assay: Antimicrobial activity against Vibrio parahaemolyticus ATCC 33844 assessed as growth inhibition rate at 9.84 mg/l after 72 hr by spectrophotometry; settings: ATCC 33844, 72 h, read-out: GI
Listeria monocytogenes = assay: Antimicrobial activity against Listeria monocytogenes ATCC 19111 assessed as growth inhibition rate at 9.84 mg/l after 72 hr by spectrophotometry; settings: ATCC 19111, 72 h, read-out: GI
Summary of the method: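 Pure volatile compounds (>95% purity) tested on Listeria monocytogenes ATCC 19111 in tryptic soy broth at 30 °C. Inoculum: 24 h culture subcultured (0.1 mL into 9.9 mL broth) and grown 18 h. Growth followed by Bioscreen C optical density every 24 h for 72 h against a 10% Tween 80 control.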

Bacillus cereus = assay: Antimicrobial activity against Bacillus cereus ATCC 11778 assessed as growth inhibition rate at 9.84 mg/l after 72 hr by spectrophotometry; settings: ATCC 11778, 72 h, read-out: GI
Summary of the method: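 Pure volatile compounds (>95% purity) from the leaf extract were tested against B. cereus grown at 30 °C in nutrient broth from an 18 h subculture. Optical density was read in a Bioscreen C every 24 h over 72 h, and activity was compared with a 10% Tween 80 control.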

Escherichia coli = assay: Antimicrobial activity against Escherichia coli O157:H7 ATCC 43894 assessed as growth inhibition rate at 9.84 mg/l after 72 hr by spectrophotometry; settings: O157:H7 ATCC 43894, 72 h, read-out: GI
Summary of the method: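 Authentic volatiles (>95% purity; 2,4-heptadienal 90%) tested against 18 h subcultures. Growth media: E. coli O157:H7 and S. aureus in tryptic soy broth at 37 °C; L. monocytogenes in tryptic soy broth at 30 °C; V. parahaemolyticus in tryptic soy broth + 3% NaCl at 37 °C; S. typhimurium in nutrient broth at 30 °C. Bioscreen C OD every 24 h for 72 h versus 10% Tween 80 control.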

Staphylococcus aureus = assay: Antimicrobial activity against Staphylococcus aureus ATCC 25923 assessed as growth inhibition rate at 9.84 mg/l after 72 hr by spectrophotometry; settings: ATCC 25923, 72 h, read-out: GI

## CCCCCCO [1-HEXANOL]
Salmonella typhimurium
  inhibition of growth at 9.84 µg/mL: 23.3%
Vibrio parahaemolyticus
  inhibition of growth at 9.84 µg/mL: 27.1%
Listeria monocytogenes
  inhibition of growth at 9.84 µg/mL: 4.2%
Bacillus cereus
  inhibition of growth at 9.84 µg/mL: 3.6%
Escherichia coli
  inhibition of growth at 9.84 µg/mL: 16.9%
Staphylococcus aureus
  inhibition of growth at 9.84 µg/mL: 6.9%
